In the EternaBench riboswitch data:

Test system: MS2 coat protein
Test: apparent Kd, MS2 coat protein; higher = weaker binding; RNA-MaP array
How it was run: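 Fluorescently labeled MS2 coat protein, from 1.5 nM to 3 μM, was incubated at room temperature with designed RNAs transcribed on an Illumina sequencing chip from sequenced DNA templates. Times ran from 0.8–1.5 h at the lowest concentrations to 10–20 min at the highest, in Tris-HCl pH 7.5 buffer with KCl, MgCl2, BSA, DTT, tRNA and Tween20, with or without input ligand. Each apparent Kd is the median of per-cluster binding-curve fits, and designs with fewer than 10 measured clusters were excluded.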

[1] = designed as: ON switch for tryptophan, no ligand
[2] = ligand present: tryptophan, designed as: ON switch for tryptophan
[3] = designed as: OFF switch for flavin mononucleotide, no ligand
[4] = ligand present: flavin mononucleotide, designed as: OFF switch for flavin mononucleotide
[5] = designed as: ON switch for flavin mononucleotide, no ligand
[6] = ligand present: flavin mononucleotide, designed as: ON switch for flavin mononucleotide
[7] = designed as: OFF switch for tryptophan, no ligand
[8] = ligand present: tryptophan, designed as: OFF switch for tryptophan
[9] = designed as: ON switch for theophylline, no ligand
[10] = ligand present: theophylline, designed as: ON switch for theophylline

Row | Sequence | apparent Kd [3] | apparent Kd [4] | apparent Kd [5] | apparent Kd [6] | also measured
1 | CGGGACAUGAGGAUCACCCAUGUACGAUCCCGAGGACCGGUACGGCCGCCACUCGCUAGCGUUGAGUCGCGACUUUCAUAACUAA | – | – | – | – | apparent Kd [1]: 74.4 nM; apparent Kd [2]: 43.3 nM
2 | GUCUCACAGAUAGGAUAUGGUUUUCACAUGAGGAUCACCCAUGUAAAUCCUAAAGUAAGUGGAGGCCAGAAGGAUCCGGUACAG | 32.2 nM | 35.1 nM | – | – | –
3 | AGCACAAUAGGAUAUACAUGAGGAUCACCCAUGUAGAAAUUUGGUACCCGGGUGUCUUGUAGAAGGAUAGAAGA | 16.4 nM | 15.1 nM | – | – | –
4 | CCUCCUUGUACGGCCGCCACUGCAUCUCUGGAUACUCCGAUAAUACAUGAGGAUCACCCAUGUUACAGGACCGGGUAUAUAUUAC | – | – | – | – | apparent Kd [1]: 15 nM; apparent Kd [2]: 16 nM
5 | UACUGCAAACAGAAGGUUGGAAGUCGGUUCUCCAAAGGAUAUGUACAUGAGGAUCACCCAUGUGCGCAAAUCGCACAGAGGAGG | 14.6 nM | 36.9 nM | – | – | –
6 | CGCAGCAUCUAGAAGGGCGAAUCAACAAUACAACUAGUGAACAUGAGGAUCACCCAUGUAAUGACGCAGGAUAUAGUAGCAAAG | – | – | 26.5 nM | 13.7 nM | –
7 | UUCAUUUAGGAGGAUAUUUAGGCAUGAGGGCUAAAAGAAGGCCUAACAUGAGGAUCACCCAUGUUUGGACUAGA | 5.51 nM | 7.4 nM | – | – | –
8 | UGAAAACCGUCAUAAACAAACAUGAGGAUCACCCAUGUAGCUAAGGAUAUUGACAAACAAAGACUCAAGAAGGUAGAACCUACA | 7.99 nM | 7.26 nM | – | – | –
9 | GUAAGCAAGCAAGGAUAUGAUAUAAAUUCGAUAUCAGAAGGUGCCUUUCCUAGUCGAAUACAUGAGGAUCACCCAUGUCAGCAA | – | – | 25.6 nM | 18 nM | –
10 | CUUUACAUAUGUAUGUGGGUUACAUGAGGAUCACCCAUGUGAAGAAGGCUCACCUCAAGCGCAAGAGAGGAUAUUCACGGGUCC | 60.8 nM | 104 nM | – | – | –
11 | UCUUUCUUUAAAGAACACAUGAGGAUCACCCAUGUUCAAGGGCAGGAUAUGAGUAUCUGUUCGGAUCAGAAGGGCCCAACAGGU | – | – | 36 nM | 29.5 nM | –
12 | AAACUCCGCAAGAAGGGUAUUCAAUGAAGUUGUACAGGAUAUUGGCGCAGACAUGAGGAUCACCCAUGUAAGUUCUUCAUGGUU | 125 nM | 120 nM | – | – | –
13 | UCUAAAAUCGGAGGAUAUUACGAAGACAUGAGGAUCACCCAUGUAGUGGAACACAUAAGUCGCUCUAAGAAGGCCGCAAUUGAC | 29.5 nM | 34.6 nM | – | – | –
14 | AAAGAAAGAGUGAGGAUAUGAUAUAAACAAAAGUAACAGAAGGCACAUGAGGAUCACCCAUGUGACUAUAGAAU | 6.08 nM | 5.62 nM | – | – | –
15 | ACCUCGUAAGGAUAUAGAUGCCCGUACACAACAACAGAACUCUAGAAGGUACAUGAGGAUCACCCAUGUUGAUG | 21.5 nM | 20.9 nM | – | – | –
16 | GCGUGGUAAGGAUAUGUGUACGUCCGGUAGUAUAGCGUACAACAGAAGGUACAUGAGGAUCACCCAUGUGUCCG | 7.03 nM | 7.94 nM | – | – | –
17 | ACGUUGCAGCAAGGAUAUUCGAGACUACUAGAAGAAGAAGGUGCCGUGCUCUUCACAUGAGGAUCACCCAUGUGGCGUUAAUUU | 9.11 nM | 8.35 nM | – | – | –
18 | ACAGCACAUGAGGAUCACCCAUGUCGACAUGUAUUAGGAUAUGAUCCGCGCUAGACACCAUCAGAAGGAAUACCGA | – | – | 43 nM | 23.7 nM | –
19 | CCCAACAUGAGGAUCACCCAUGUUCCGGGUCGAGGACCGGUACGGCCGCCACUCGGUAUGAUGGGUGUGCAGCGUAUCUGCACCA | – | – | – | – | apparent Kd [1]: 38.5 nM; apparent Kd [2]: 17.2 nM
20 | AGUUCUGGAGGAUAUACAUCCUCAAUGUCCAACCUGCGGAUACAUGAGGAUCACCCAUGUAGAAGGCCACACAA | 6.53 nM | 9.75 nM | – | – | –
21 | CGUCGAUAACCACAUGAGGAUCACCCAUGUAAUGUGGUGUGGAGAAGGUCGUGCUAGUUCUAUACGAAGGAUAUCCACGAAUCU | 124 nM | 98.3 nM | – | – | –
22 | CCAUGAAGAUAGGAUAUAGGUCGAGUUCCCGAACAAGAAGGAUCGACAUGAGGAUCACCCAUGUGCAUCCAUGA | 27.1 nM | 21.1 nM | – | – | –
23 | AAAUCUAACGAGAAGGGAGUGGCCGGCCACUUAGCAGACAUGAGGAUCACCCAUGUGAAGAUCACUCAGGAUAUCGAUAAUCCA | – | – | 24.9 nM | 22.7 nM | –
24 | ACGUGGCAACAUGAGGAUCACCCAUGUAAAGAUAAUGAUUACAGAAGGCCCGGAGGAAGGCAAAGGGAGGAUAUGUGUGCCUAC | – | – | 29.8 nM | 12.7 nM | –
25 | CUUGUAACCUAAGGAUAUGAUUAGGGCAUCACAUGAGGAUCACCCAUGUGGCGUGAUCCGAGCCUUCAGAAGGUAGGGGAGCAU | 475 nM | 479 nM | – | – | –
26 | ACAUGAGGAUCACCCAUGUUCUCAAGUAUAAUAGAUAAAUCAAGAAGGGCUAAUCGACCGAAUAAGCAGGAUAUUGUGAUAUGG | 18.3 nM | 21.2 nM | – | – | –
27 | ACACAAACAGAAGGAUAUUUCACCAACAAGUCGAAAGAAGGUCUAGUACAUGAGGAUCACCCAUGUCUCAGUACAUCGCCGGUU | 33.7 nM | 30.9 nM | – | – | –

Row | Sequence | apparent Kd [3] | apparent Kd [4] | apparent Kd [5] | apparent Kd [6] | also measured
28 | GAAGCGUGAGCAGGAUAUUUAGACAUGAGGAUCACCCAUGUGUGCUAACUAGAAUGCAGGUUUUUAAAGAAGGGCUCCUAGAUU | – | – | 11.4 nM | 7.11 nM | –
29 | GCUACACAGGACCGUACUAAGGAUUCGCCUCGAGGACCGGUACGGCCGCCACUCGUUGCGCGACAUGAGGAUCACCCAUGUGUUC | – | – | – | – | apparent Kd [7]: 46 nM; apparent Kd [8]: 36.7 nM
30 | GCUACACAUGAGGAUCACCCAUGUAUGCAUAGACGAGGAUAUAGACCACCUCCCGGGAUACUAGAAGGCGUGAUAU | – | – | 19.3 nM | 10.3 nM | –
31 | UAGGAACAUGAGGAUCACCCAUGUUAGGAUAUCGAGGUAUGGAUUAUCAUGCUGUAAGCGAGAAGGAACGUGUG | 30.8 nM | 29.6 nM | – | – | –
32 | CUAAGAGUUACGGCCGCCACUAGUUGGGAUCCGCCCGUAAAAUCACAUGAGGAUCACCCAUGUCCUAGGACCGGGUAAUCGCAUU | – | – | – | – | apparent Kd [1]: 265 nM; apparent Kd [2]: 142 nM
33 | AAUGGGCGAGUAGAGCAUAAUUUCCACUCCCGAGGACCGGUACGGCCGCCACUCGUUCGCUCACAUGAGGAUCACCCAUGUGGUC | – | – | – | – | apparent Kd [7]: 32.3 nM; apparent Kd [8]: 57.2 nM
34 | UCCAUGUUAGGAUAUCGGCCACCUUCGACAAAAGUGUACUGCGAGAAGGAACAUGAGGAUCACCCAUGUCUGGG | 416 nM | 104 nM | – | – | –
35 | UUAUAUCUUUAGGAUAUGCUGUGUCGGCAACUAGCAGAAGGAAAGACAUGAGGAUCACCCAUGUUGGUGCGUUC | 58.8 nM | 249 nM | – | – | –
36 | GCCUAGGGUCAAGGAUAUCACCCAGUGGUCCGUACAUGAGGAUCACCCAUGUCACCGGGAACGGGUGAGAAGGUGAAAAGUCGA | – | – | 13.9 nM | 9.93 nM | –
37 | AGACCAUCCUUAGGAUAUGGCUAUCUUAUCAAGCCAGAAGGAAGGGCCUCAUCUAACAUGAGGAUCACCCAUGUGCGCAAGUUU | 81.3 nM | 51.9 nM | – | – | –
38 | CAUUGAGCAGCUGAUACCAGUGCCUGAACUUACAUGAGGAUCACCCAUGUAUGCCCAAAACACCCUUGGCAGCAGAGGAAGAUCG | – | – | – | – | apparent Kd [9]: 14.5 nM; apparent Kd [10]: 13.9 nM
39 | CCGUAUCGACCAGGAUAUUCAAUAGCGCCACAUGAGGAUCACCCAUGUUUAUAUCUUCAUGGAAGGAAGAAGGGGUACAAGCGG | 199 nM | 240 nM | – | – | –
40 | GUACCUCCCAAAGGAUAUGGACCGCAGACAUGAGGAUCACCCAUGUAGGACGCACUGUUUGCGCGCCAGAAGGUUGUUAAUCGC | 98.5 nM | 73.2 nM | – | – | –
41 | GGGCGUGGAGUAGGAUAUCCUGUAUACAUGAGGAUCACCCAUGUACAUAUCUAGUAUUACCGUUUGGAGAAGGACUGUUGGGCU | – | – | 11.5 nM | 9.71 nM | –
42 | GGUGCACAUGAGGAUCACCCAUGUGAGGAUAUGUGAAACGAGCUGAAUGCCAACCAAAACAGAAGGCACAAUGG | 18.3 nM | 19 nM | – | – | –
43 | AGCCAAUAAGGAUAUACAUUUAGAGAUCAUCGUACAAAGUAACAUGAGGAUCACCCAUGUAGAAGGUAUGCAGC | 10.2 nM | 11.3 nM | – | – | –
44 | CAGCCACAUGAGGAUCACCCAUGUGAUGAUACCAGCUUCGUCUUAAGCCCUUGGCAGCAUAUCUCUUUGUUCUCAUACAUAGCAU | – | – | – | – | apparent Kd [9]: 11.1 nM; apparent Kd [10]: 12.3 nM
45 | CCAUGCGUUGAGAAGGUGCUCGGGAAUCCACAUGAGGAUCACCCAUGUUGACUAGUAAGGCAUCGCAAGGAUAUCAGCUAUCUC | 28.8 nM | 25.3 nM | – | – | –
46 | GACACCCAAGGAUAUCAAUGAAUCAACAUGAGGAUCACCCAUGUCGUCACCAGAUUAAACUGAGAAGGAGGAGAAA | 11.4 nM | 9.75 nM | – | – | –
47 | ACAUGAGGAUCACCCAUGUAAUAUAUAAAGACUAAAACUAGUUAGGAUAUAUCACAUGUACAGGGAUAGAAGGAACUAGUCUGC | – | – | 7.15 nM | 5.84 nM | –
48 | AUUCAAAUAACAGGAUAUGACAUAAACUACGAAUCAGAAGGGUUACAUAAAUCAACAUGAGGAUCACCCAUGUAUACUCCACAA | – | – | 17.5 nM | 11.7 nM | –
49 | GUGGGCCGGGUAGGAUAUCGACAUGAGGAUCACCCAUGUGUGAGUUGAUGAACUCACGGAUAGCCCGAGAAGGACCUCAGGGCU | – | – | 17.9 nM | 16.2 nM | –
50 | CCAACCUGUCGAGCACCAUAACAUGAGGAUCACCCAUGUAUCAGAAGGUGUGUGAGUAAGGAAGACAAGGAUAUGACUCGACGC | – | – | 16.9 nM | 12.7 nM | –
51 | CGGUGAUUCGUAGGAUAUGUAUGAAGCUAGAGAACAGAAGGACGUCGCUACAAAAUUCAAAAUUACAUGAGGAUCACCCAUGUA | – | – | 25.2 nM | 16.4 nM | –
52 | CAUUCCAAGGCGGAGGAUAUUCGGAUCGCCACAUGAGGAUCACCCAUGUACGAGUAGUCUGCAACGAAGAAGGCCGUACGUCACCA | – | – | 10.5 nM | 6.57 nM | –
53 | AGUCAAAAUUAGAAGGAGCGUUGACCCUGUUAGCUAGGAUAUAAUUCAUGCGAACAUGAGGAUCACCCAUGUAGACGUACCAAC | – | – | 86.5 nM | 44.9 nM | –
54 | GAACCUAUAGGAUAUACAUGAGGAUCACCCAUGUAGCCAUCUAUUCGUGGGACUAGGUGUAGAAGGAUAGCAAA | 12.7 nM | 11.8 nM | – | – | –
